From ChEMBL document CHEMBL4017532, “Multifunctional Hybrid Compounds Derived from 2-(2,5-Dioxopyrrolidin-1-yl)-3-methoxypropanamides with Anticonvulsant and Antinociceptive Properties” (J Med Chem, 2017)
Activity calls are given as the source filed them. The rule behind the calls is not given here.

Experiments:
Mus musculus [1] = assay: Anticonvulsant activity in Albino Swiss CD-1 mouse assessed as protection against 6 Hz current-induced seizure at 100 mg/kg, ip pretreated up to 0.5 hrs followed by 6 Hz current induction for 3 secs relative to control; format: functional
Mus musculus [2] = assay: Protection index, ratio of TD50 for neurotoxicity in ip dosed Albino Swiss CD-1 mouse to ED50 for ip dosed Albino Swiss CD-1 mouse model of 6 Hz-induced siezures
Outline: (§1)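 Acute neurological toxicity after ip dosing (1% Tween 80 suspension) was assessed in the mouse chimney test. TD50 with 95% confidence limits was derived by probit analysis. Protective index is TD50 from the chimney test divided by ED50 from the MES, scPTZ or 6 Hz test.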

Mus musculus [3] = assay: Anticonvulsant activity in Albino Swiss CD-1 mouse assessed as protection against 6 Hz current-induced seizure at 100 mg/kg, ip pretreated up to 2 hrs followed by 6 Hz current induction for 3 secs relative to control; format: functional
Mus musculus [4] = assay: Anticonvulsant activity in ip dosed Albino Swiss CD-1 mouse assessed as protection against 32 mA current-induced seizure treated up to 2 hrs prior to 6-Hz current induction measured at time to peak effect; format: functional; settings: Swiss CD-1, ip
[5] = Neurotoxicity in ip dosed Albino Swiss CD-1 mouse assessed as induction of motor impairment measured up to 60 secs by chimney test; format: toxicity, organism-based; settings: in vivo; outline: as §1
Mus musculus [6] = assay: Anticonvulsant activity in Albino Swiss CD-1 mouse assessed as protection against maximal electroshock-induced seizures by measuring time to peak effect at 100 mg/kg, ip pretreated up to 2 hrs followed by 50 Hz current induction for […]; format: functional
Mus musculus [7] = assay: Anticonvulsant activity in Albino Swiss CD-1 mouse assessed as protection against maximal electroshock-induced seizures at 100 mg/kg, ip pretreated up to 2 hrs followed by 50 Hz current induction for […] relative to control; format: functional
Mus musculus [8] = assay: Anticonvulsant activity in ip dosed Albino Swiss CD-1 mouse assessed as protection against maximal electroshock-induced seizures pretreated up to 2 hrs followed by 50 Hz current induction for […] measured at time to peak effect; format: functional; settings: Swiss CD-1, ip
Mus musculus [9] = assay: Protection index, ratio of TD50 for neurotoxicity in ip dosed Albino Swiss CD-1 mouse to ED50 for ip dosed maximal electroshock induced seizure Albino Swiss CD-1 mouse; outline: as §1
Mus musculus [10] = assay: Analgesic activity in Albino Swiss CD-1 mouse assessed as increase in pain response latency administered at 4 mg/kg, ip treated up to 90 mins prior to tet by hot plate assay; format: functional, organism-based
Outline: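 Adult male Albino Swiss CD-1 mice (18−25 g), 6−12 per group, each used once. Drug given ip suspended in 1% aqueous Tween 80; vehicle controls received Tween 80. Mice were put back on the hot plate at 15, 30, 45, 60 and 90 min after dosing, and latency to pain reaction was recorded. Data are means ± SEM, analysed by ANOVA with post hoc tests.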

[11] = Retention time of the compound by LC-MS method
Liver = assay: Drug level in human liver microsomes treated with 1-{1-[4-(3-Trifluoromethylphenyl)piperazin-1-yl]-3-methoxy-1-oxopropan-2-yl}pyrrolidine-2,5-dione preincubated for 5 mins followed by NADPH addition measured after 2 hrs by LC-MS method; format: ADME, microsome

SMILES	Ratio TD50/ED50 (Mus musculus [2])	Activity (Mus musculus [3])	ED50 (Mus musculus [4]) [mg/kg]	TD50 at 1 min [5] [mg/kg]	Time (Mus musculus [6]) [h]	also measured
O=C(C(CO)N1C(=O)CCC1=O)N1CCN(c2ccc(C(F)(F)F)cc2)CC1 (centres undefined)						Efficacy (Mus musculus [1]): 50%
COCC(C(=O)N1CCN(c2ccc(F)cc2)CC1)N1C(=O)CCC1=O (centres undefined)	4.3	<=75%	71.4	306	0.25	
COCC(C(=O)N1CCN(c2cccc(C)c2)CC1)N1C(=O)CCC1=O (centres undefined)	4.5	<=75%	47.7	213	0.25	Activity (Mus musculus [7]): <=75%
COC[C@H](C(=O)N1CCN(c2ccc(C(F)(F)F)cc2)CC1)N1C(=O)CCC1=O	8 - 9.2		21.1 to 22.1	167 to 194	0.25 to 1	ED50 (Mus musculus [8]): 80.9 to 88.9 mg/kg; Ratio TD50/ED50 (Mus musculus [9]): 1.9 - 2.1
CN1CC[C@]23c4c5ccc(O)c4O[C@H]2[C@@H](O)C=C[C@H]3[C@H]1C5						Activity (Mus musculus [10]): Active
COCC(C(=O)N1CCN(c2cccc(OC)c2)CC1)N1C(=O)CCC1=O (centres undefined)		<=75%	> 100		0.25	
COC[C@@H](NC(C)=O)C(=O)NCc1ccccc1 [LACOSAMIDE]	5.3		6.4	33.7	0.5	ED50 (Mus musculus [8]): 9.4 mg/kg; Ratio TD50/ED50 (Mus musculus [9]): 3.6
COCC(C(=O)N1CCN(c2cccc(Cl)c2Cl)CC1)N1C(=O)CCC1=O (centres undefined)	4.8 - 5.9	<=75%	38 to 54.7	224 to 261	0.25 to 0.5	
COCC(C(=O)N1CCN(c2ccc(Cl)cc2)CC1)N1C(=O)CCC1=O (centres undefined)	2.4 - 4.6	<=75%	45.5 to 77	180 to 208	0.25 to 1	
COCC(C(=O)N1C=CN(c2cccc(C(F)(F)F)c2)CC1)N1C(=O)CCC1=O (centres undefined)						Retention time [11]: 6.33 min; Drug metabolism (Liver): Metabolite_Detected
CC[C@@H](C(N)=O)N1CCCC1=O [LEVETIRACETAM]	>33.8			> 500	1	ED50 (Mus musculus [8]): > 500 mg/kg
